Experimental data as given in article PMC5094435 (Saudi Pharmaceutical Journal : SPJ, 2015).
≈ marks a conversion by molar mass, not a printed value. Where “and” joins values, the source holds several entries; their conditions need not be identical. Identical values can stand only once.

Key:
Aspergillus niger = test: Antifungal activity; assay type: cell-based; conditions: read-out: MIC, A. niger
Method in brief: (§1)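 Run by the poison food technique against Aspergillus niger and Aspergillus flavus. Fluconazole was the reference drug.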

Aspergillus flavus = test: Antifungal activity; assay type: cell-based; conditions: read-out: MIC, A. flavus
Method in brief: as §1

[1] = test system: acetic acid induced writhing; test: Peripheral analgesic activity, acetic acid induced writhing method; assay type: in vivo, Swiss Albino mice; conditions: mice; for Peripheral analgesic activity (writhing test) No. of writhing: mean ± SEM
Method in brief: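 Writhing was induced with aqueous acetic acid in Swiss albino mice (20–30 g) of either sex, six per group. % Protection = (Wc − Wt)/Wc × 100, where Wc and Wt are the mean writhing counts of the control and test groups.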

[2] = test system: Pseudomonas aeruginosa (MTCC 741); test: Antibacterial activity; assay type: cell-based; conditions: Pseudomonas aeruginosa, MTCC741, read-out: MIC, P. aeruginosa
Method in brief: (§2)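 Screened by a standard method against S. aureus MTCC 96, B. subtilis MTCC 121, E. coli MTCC 1652 and P. aeruginosa MTCC 741. Ciprofloxacin was the reference antibiotic. Only compounds active at 100 μg/mL went on to MIC determination.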

[3] = test system: tail immersion (hot water 55 °C); test: Central analgesic activity, tail immersion method; assay type: in vivo, Swiss albino mice; conditions: mice, mean ± SEM; for Central analgesic activity [tail immersion (reaction time in min)] 1 h: 1 h after the dosing; for Central analgesic activity [tail immersion (reaction time in min)] 2 h: 2 h after the dosing
Method in brief: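 Used the same mice from the writhing test after a washout period. Each mouse was held in a restrainer and the protruding tail (up to 5 cm) was dipped in 55 °C water. Withdrawal time was recorded as reaction time at 1 h and 2 h post-dose. Data are mean ± SEM, analysed by ANOVA followed by Dunnett's t test.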

[4] = test system: carrageenan induced edema; test: Anti-inflammatory activity, carrageenan induced rat paw edema; assay type: in vivo, Wistar rats; conditions: inhibition of edema, rats
Method in brief: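 Used the Winter et al. paw oedema method in Wistar rats of either sex (160–200 g), housed six per cage and acclimatised 48 h. Percent inhibition of oedema was calculated at 1, 2, 3 and 4 h. Diclofenac served as the standard drug.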

[5] = test system: Bacillus subtilis (MTCC 121); test: Antibacterial activity; assay type: cell-based; conditions: MTCC121, read-out: MIC, B. subtilis
Method in brief: as §2

[6] = test system: Escherichia coli (MTCC 1652); test: Antibacterial activity; assay type: cell-based; conditions: Escherichia coli, MTCC1652, read-out: MIC, E. coli
Method in brief: as §2

mucosal damage = test: Acute ulcerogenic activity; assay type: in vivo, Albino rats; conditions: rats, mean ± SEM
Method in brief: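 Conducted in Albino rats (160–200 g, housed six per cage, acclimatised 48 h) following Cioli et al. Gastric mucosal damage was scored at the end of the study. Ulcerogenic potential (severity index) came from comparing the mean score of each treated group with that of the control rats.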

[7] = test system: Staphylococcus aureus (MTCC 96); test: Antibacterial activity; assay type: cell-based; conditions: MTCC96, read-out: MIC, S. aureus
Method in brief: as §2

| Compound | MIC (Aspergillus niger) | MIC (Aspergillus flavus) | Peripheral analgesic activity (writhing test) No. of writhing [1] | Peripheral analgesic activity (writhing test) % Protection ([1]; vs control group) | MIC [2] | Central analgesic activity [tail immersion (reaction time in min)] 1 h [3] | Central analgesic activity [tail immersion (reaction time in min)] 2 h [3] | % Inhibition ± SEM After 1 h [4] | % Inhibition ± SEM After 2 h [4] | % Inhibition ± SEM After 3 h [4] | MIC [5] | MIC [6] | Ulcerogenic activity (severity index) (mucosal damage) | MIC [7] |
| --- | --- | --- | --- | --- | --- | --- | --- | --- | --- | --- | --- | --- | --- | --- |
| O=C1C(=Cc2cc3cc([N+](=O)[O-])ccc3nc2Cl)C=C(c2ccc3ccccc3c2)N1Cc1ccccc1 [Compound 7d, 1-Benzyl-3-[(2-chloro-6-nitroquinolin-3-yl)methylene]-5-(naphthalene-2-yl)-1H-pyrrol-2(3H)-one] | 25 µg/mL (≈ 48.3 µM) | 50 µg/mL (≈ 96.5 µM) | 21.0 ± 10.0^∗ | 50% | > 100 µg/mL | 3.2 ± 0.4^∗ min | 5.4 ± 1.9 min | 83 ± 0.06^∗∗ % | 73 ± 0.15^∗∗ % | 66 ± 0.26% | 25 µg/mL (≈ 48.3 µM) | 25 µg/mL (≈ 48.3 µM) | 0.40 ± 0.32 | 25 µg/mL (≈ 48.3 µM) |
| O=C1C(=Cc2cc3cc(Cl)ccc3nc2Cl)C=C(c2ccc(-c3ccccc3)cc2)N1Cc1ccccc1 [Compound 7f, 1-Benzyl-3-[(2,6-dichloroquinolin-3-yl)methylene]-5-(biphenyl-4-yl)-1H-pyrrol-2(3H)-one] | 25 µg/mL (≈ 46.9 µM) | 50 µg/mL (≈ 93.7 µM) | 12.8 ± 3.8^∗∗ | – | 50 µg/mL (≈ 93.7 µM) | 3.2 ± 0.2^∗ min | 6.2 min and 6.2 ± 1.5^∗ min | 84 ± 0.12% | 74 ± 0.19^∗∗ % | 63 ± 0.14^∗ % | 12.5 µg/mL (≈ 23.4 µM) | 25 µg/mL (≈ 46.9 µM) | 0.53 ± 0.12 | 12.5 µg/mL (≈ 23.4 µM) |
